Assay outcomes: PubChem, NMMLSC
In the library only some 0.9% were active in any assay of this set; here they are far more common.
RGS4-Gao reg: modulates binding of RGS4 to human Galphao | P09471 | Multiplexed bead flow cytometry; actives lie on both sides | binding response (% of control), % at 10 µM | hit rate 0.33% among 220,000; in the data active = binding response below about 49% or above about 150%; inactive = in between;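 also: fluorescent Galphao activated with aluminum fluoride binding bead-coupled RGS4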
ABCG2 block: inhibitors of human ABCG2 transporter, ABCB1 counter-screen | Q9UNQ0 | IgMXP3 cells, JC-1 efflux, flow cytometry | inhibition, % at 6.6 µM | hit rate 0.1% among 190,000 | AID 1325;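 active = inhibition above 80%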
Target sequence (Q9UNQ0 whole entry, looked up): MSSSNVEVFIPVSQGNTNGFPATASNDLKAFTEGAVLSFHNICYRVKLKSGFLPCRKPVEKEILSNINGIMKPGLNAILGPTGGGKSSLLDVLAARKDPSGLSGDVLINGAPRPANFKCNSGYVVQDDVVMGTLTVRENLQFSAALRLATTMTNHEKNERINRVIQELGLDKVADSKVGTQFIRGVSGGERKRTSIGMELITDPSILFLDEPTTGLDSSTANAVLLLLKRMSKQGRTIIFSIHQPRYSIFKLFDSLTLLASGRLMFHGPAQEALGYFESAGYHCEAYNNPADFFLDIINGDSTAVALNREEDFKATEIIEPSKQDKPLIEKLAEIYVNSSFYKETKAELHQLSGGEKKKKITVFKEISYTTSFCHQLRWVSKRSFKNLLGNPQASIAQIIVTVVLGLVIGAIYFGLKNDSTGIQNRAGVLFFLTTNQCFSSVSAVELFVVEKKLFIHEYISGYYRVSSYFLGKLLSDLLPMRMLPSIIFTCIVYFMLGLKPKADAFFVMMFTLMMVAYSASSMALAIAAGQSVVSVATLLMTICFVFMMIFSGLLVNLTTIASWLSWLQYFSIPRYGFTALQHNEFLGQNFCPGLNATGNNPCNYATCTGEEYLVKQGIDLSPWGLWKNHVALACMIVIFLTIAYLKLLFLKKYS
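Assay system – ABCG2 IgMXP3 and barcoded ABCB1 CCRF-Adr cell mix · Input – 3 million cells/mL in well · Reagent – JC-1 fluorescent substrate · Compound – single test compound dose, 6.6 µM final · Timing – 10 min exposure at 25 °C with rotation, no wash · Detection – flow cytometry of retained JC-1 fluorescence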
ABCB1 inh: blocks JC-1 efflux by human ABCB1 transporter; hit rate 0.067% among 190,000; AID 1326; inhibition, % at 6.6 µM; CCRF-Adr cells, flow cytometry; P08183; in the data active = inhibition above about 40%;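 also: higher value means more JC-1 retained so stronger ABCB1 efflux block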
RGS8-Gao: regulators of human RGS8-Galphao interaction; response (percent of control binding), % at 10 µM; multiplexed bead flow cytometry, RGS8-Galphao binding; actives lie on both sides; hit rate 0.34% among 220,000; P09471; in the data active = response below about 60% or above about 140%; inactive = in between;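 also: Galphao activated as the GDP aluminium fluoride complex binding bead-coupled RGS8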
RGS16-Gao: modulates binding between human RGS16 and Galphao | O15492+P09471 | binding response (% of control), % at 10 µM | hit rate 0.38% among 220,000 | AID 1441 | bead-based flow cytometry RGS16-Galphao binding, fluorescence; actives lie on both sides; call rule not given here;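 also: Galphao activated by GDP with aluminum fluoride before binding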
RGS7-Gao: regulators of human RGS7-Galphao interaction; hit rate 0.35% among 220,000; binding response (% of control), % at 10 µM; P09471; Multiplexed bead flow cytometry, RGS7-Galphao binding; actives lie on both sides; in the data active = binding response below about 49% or above about 150%; inconclusive = no clear call, values can overlap the other calls; inactive = in between;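 also: fluorescent Galphao held in activated GDP-AlF4 state binding bead-coupled RGS7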
ABCB1 confirm: inhibits human ABCB1 efflux, confirmed at single point | inhibition, % at 6.6 µM | hit rate 7% among 270 | shares compounds with ABCG2 block | CCRF-Adr cells, JC-1 efflux, flow cytometry | AID 1451;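 active = inhibition of pump activity above 50%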
ABCG2 confirm: confirmation of human ABCG2 transporter inhibitors, ABCB1 counter-screen. shares compounds with ABCG2 block. IgMXP3 cells, JC-1 efflux, flow cytometry. inhibition, % at 6.6 µM. hit rate 6% among 270. AID 1453;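 active = inhibition above 50%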
IgMXP3 autofluor: IgMXP3 autofluorescence flag for ABCG2 confirmation; shares compounds with ABCG2 block; hit rate 30% among 270; IgMXP3 cells, compound autofluorescence 488/530 nm, flow; stronger effect = higher value; fluorescence at 6.6 µM;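 active = fluorescence in ABCG2-expressing cells above the plate's control-well mean plus 3 SD, cut at about 15 in these data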
CCRF autofluor: CCRF-Adr autofluorescence flag for ABCB1 confirmation | CCRF-Adr cells, compound autofluorescence 488/530 nm, flow cytometry; stronger effect = higher value | shares compounds with ABCG2 block | fluorescence at 6.6 µM | hit rate 30% among 270;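 active = fluorescence beyond the plate control mean plus 3 SD, with a fluorescence-to-maximum score over 2, cut at about 25 in these data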
Hits are given with their value; – = inactive; ? = inconclusive; · = no result shown; + = active, no number.

SMILES	RGS4-Gao reg	ABCG2 block	ABCB1 inh	RGS8-Gao	RGS16-Gao	RGS7-Gao	ABCB1 confirm	ABCG2 confirm	IgMXP3 autofluor	CCRF autofluor
COc1cccc(/C=C(/C(=O)OCC(=O)NC2CCCC(C)C2C)c2ccccc2)c1 (configuration not stated)	–	–	–	–	–	–	–	–	–	–
CCCN1C(=O)/C(=C\C=C2\N(CC)c3ccccc3C2(C)C)SC1=S	–	104.0	68.2	–	–	–	–	–	63	252
COc1cc(C(=O)Nc2ccc(S(=O)(=O)NC(C)C)cc2)cc(OC)c1OC	–	81.6	–	–	–	–	–	–	–	–
Cc1cccc(C)c1NC(=S)N(CCCN1CCCCC1)Cc1ccco1	–	–	–	–	–	–	·	·	·	·
CN(C)c1ccc(P(=O)(Nc2cccc(C(F)(F)F)c2)N2CCOCC2)c(NC(=O)c2cccs2)c1 (configuration not stated)	–	–	50.7	–	–	–	74.7	–	–	–
CCCCOC(=O)Nc1ccc(C(=O)OCCC)cc1	–	–	–	–	–	–	–	–	–	–
COc1ccc(CNc2nc(-c3cccnc3)nn2C(=O)c2cccs2)cc1	–	87.7	–	–	–	–	–	–	–	–
COC(=O)c1sc(-c2ccccc2)cc1NC(=O)c1ccc(F)cc1	–	–	–	–	–	–	·	·	·	·
Cc1ccc(C)c(SCC(=O)Nc2cccnc2Cl)c1	–	–	–	–	–	–	·	·	·	·
Clc1ccc(-n2cc(COCc3ccccc3)nn2)cc1	–	–	–	–	–	–	·	·	·	·
O=C1NC(CCc2ccccc2)C(=O)N1Cc1cccc2ccccc12 (configuration not stated)	–	159.0	89.9	–	–	–	–	–	–	–
Cc1cc(NC(=O)c2cc([N+](=O)[O-])cc([N+](=O)[O-])c2)n(-c2ccccc2)n1	–	83.8	–	–	–	–	–	–	–	–
CCOC(=O)CC(=O)NC(C)(C)CCCCC(C)(C)NC(=O)CC(=O)OCC	–	·	·	–	–	?	·	·	·	·
Cc1ccccc1OCCOc1ccccc1C=C(C#N)C#N	–	–	–	–	–	–	·	·	·	·
CSc1nc(N2CCCC2)c2c(c1C#N)CC(C)(C)OC2	–	–	–	–	–	–	–	–	–	–
COc1ccc(CN2CCn3nc(C(=O)NC(C)C)cc3C2=O)cc1	–	–	41.4	–	–	–	–	–	–	–
O=[N+]([O-])c1ccc(Nc2nc(Cl)nc(NCCO)n2)cc1	–	–	–	–	–	?	–	54.5	–	–
COc1ccc(CN2C(=O)c3ccccc3C2=O)cc1C(=O)Nc1ccccc1N1CCOCC1	–	–	43.2	–	–	?	71.6	–	–	–
OC(CNCCC1C=Nc2ccccc21)Cn1c2ccc(Cl)cc2c2cc(Cl)ccc21 (configuration not stated)	–	–	–	–	–	–	·	·	·	·
COc1cccc(/C=C(/C(=O)OCC(N)=O)c2ccccc2)c1	–	–	–	–	–	?	·	·	·	·
COc1ccccc1/C=C(/NC(=O)c1ccc(Cl)cc1Cl)C(=O)O	–	–	–	–	–	–	·	·	·	·
CCc1ccc(NC(=O)CSc2nc3ccccc3c(=O)n2CCCC(=O)N2CCCC2)cc1	–	–	71.3	–	–	–	–	–	–	–
CCCCC(=O)Nc1ccc(C(=O)N(CC)c2ccccc2C)cc1	–	–	–	–	–	–	·	·	·	·
CC(C(=O)Nc1ccc2c(c1)OCCO2)N(C)Cc1c(F)cccc1Cl (configuration not stated)	–	–	–	–	–	–	·	·	·	·
